# OXTR potentiator: potentiates the human oxytocin receptor response. P30559. CHO-OTR cells, Fluo-8 calcium fluorescence, potentiator mode; 0% = oxytocin EC15, 100% = EC100. activation, % at 3 µM. 320,000 compounds, 0.061% hits;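 active = activation above that plate's cutoff, the mean activation of tested compounds plus 3 SD, cut at about 6.6% in these data, passing the limit was not always enough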;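 note: 100% uses oxytocin at 75 nM as the full agonist control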
# Target sequence (P30559 whole entry, looked up): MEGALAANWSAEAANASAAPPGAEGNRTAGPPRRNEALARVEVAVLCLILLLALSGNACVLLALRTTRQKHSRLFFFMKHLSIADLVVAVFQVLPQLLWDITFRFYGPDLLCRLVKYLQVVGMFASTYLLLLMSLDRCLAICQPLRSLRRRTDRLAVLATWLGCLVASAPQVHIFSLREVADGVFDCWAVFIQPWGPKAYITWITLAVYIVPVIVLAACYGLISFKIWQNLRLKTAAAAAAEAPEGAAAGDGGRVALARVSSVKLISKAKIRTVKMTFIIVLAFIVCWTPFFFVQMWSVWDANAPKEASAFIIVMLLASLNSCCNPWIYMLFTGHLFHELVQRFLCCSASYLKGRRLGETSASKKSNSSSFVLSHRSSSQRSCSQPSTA
#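 System: human OTR in CHO cells; Also added: sub-maximal oxytocin, roughly EC15; Timing: compound 6 min at room temperature before oxytocin, 100 s read; Technique: Fluo-8 intracellular calcium fluorescence, ex 470-495, em 515-575 nm; Controls: oxytocin EC15 low and EC100 high; Replication: singlicate.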
# V1R ag counter: V1a receptor agonism, counter-screen for OXTR agonists. activation, % at 3 µM. AID 2797. 320,000 compounds, 0.25% hits. CHO-V1R cells, Fluo-8 calcium fluorescence, agonist mode; 0% DMSO, 100% 3 nM vasopressin;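 active = activation above the mean activation of all tested compounds plus 3 SD, per screening run, cut at about 20% in these data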;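 note: signal is peak over basal fluorescence ratio across a 100 second FLIPR read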
# TAAR1 antagonist: human TAAR1 antagonism; CHO RD-HGA16 TAAR1, Fluo-8 calcium fluorescence, antagonist; 360,000 compounds, 1.5% hits; inhibition, % at 3 µM; Q96RJ0; AID 624466;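 active = inhibition above a per-plate cutoff, the mean inhibition of test compounds on that plate plus 3 SD, cut at about 49% in these data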;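 note: 0% = DMSO plus EC80 beta-PEA response and 100% = DMSO alone without agonist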
# Target sequence (Q96RJ0 whole entry, looked up): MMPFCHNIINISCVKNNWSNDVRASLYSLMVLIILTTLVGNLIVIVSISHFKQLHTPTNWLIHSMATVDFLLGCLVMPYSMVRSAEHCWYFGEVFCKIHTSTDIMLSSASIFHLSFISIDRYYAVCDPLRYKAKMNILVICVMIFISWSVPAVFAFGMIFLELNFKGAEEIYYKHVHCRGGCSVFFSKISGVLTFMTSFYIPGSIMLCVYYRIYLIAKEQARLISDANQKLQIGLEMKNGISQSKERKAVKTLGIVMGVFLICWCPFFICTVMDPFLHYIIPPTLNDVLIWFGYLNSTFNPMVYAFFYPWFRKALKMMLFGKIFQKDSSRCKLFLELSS
#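 Material: CHO RD-HGA16 cells bearing hTAAR1; compound dosing: one-point dosing, 3 µM nominal final; schedule: dye loading 75 min at 37 °C, then 30 min room temperature; measured by: calcium fluorescence with Fluo-8; control set: vehicle and agonist controls; replication: n of 1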
# TAAR1 ag: agonists of human TAAR1 | Q96RJ0 | CHO RD-HGA16 TAAR1, Fluo-8 calcium fluorescence; vehicle wells 0%, saturating PEA agonist 100% | activation, % at 3 µM | 360,000 compounds, 0.99% hits;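 active = activation above the mean activation of all test compounds in the run plus 3 SD, cut at about 38% in these data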
#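 Assay system – CHO-derived RD-HGA16 cells with stable Gα16 and human TAAR1 · Compound dosing – one-point dosing at 3 µM (nominal) · Incubation – 17-24 h seeding, 75 min 37 °C dye, 30 min RT · Measured by – kinetic Fluo-8 calcium fluorescence · Control set – DMSO vehicle as 0%, PEA at EC100 as 100% · Repeats – single well for each compound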
# OXTR agonist: agonists of human oxytocin receptor; P30559; 320,000 compounds, 0.32% hits; CHO-OTR cells, Fluo-8 calcium fluorescence; normalized: DMSO 0%, oxytocin 100%; AID 2435; activation, % at 3 µM;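 active = activation above the mean of all tested compounds plus 3 SD, cutoff set per screening run, cut at about 20% in these data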;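 note: peak over basal fluorescence ratio from a 100 s FLIPR kinetic read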
# The depositor's hits bear a star; . = not tested or not shown. Rows were chosen to be rich in hits. Some 2.3% of all compounds tested hit in one or more screens of this group.
SMILES,OXTR potentiator,V1R ag counter,TAAR1 antagonist,TAAR1 ag,OXTR agonist
CC(C)(C)OC(=O)NCCCCCNC(=O)c1nc[nH]c1C(=O)NCc1ccc(CNC(=O)OC(C)(C)C)cc1,-8.0,7.0,81.0*,23.3,5.7
CC(C)(C)C(=O)NC(=S)NNC(=O)c1ccc(-c2ccccc2)cc1,-11.1,117.2*,.,.,108.2*
CCCCNC(=O)CSc1nc2ccc(N3CCOCC3)cc2c(=O)n1CCc1ccccc1,-10.7,0.0,8.9,4.6,-0.2
O=C(Nc1ccc(F)cc1)C1CCC(N2C(=O)c3ccccc3C2=O)CC1 (centres undefined),-2.9,3.6,8.4,4.2,2.3
CCN1CCC(O)(/C=C/c2ccc(C(C)C)cc2)C(C(=O)/C=C/c2ccc(C(C)C)cc2)C1 (centres undefined),.,.,24.0,39.6*,.
CCOc1ccccc1NC(=O)CN1c2cccc3cccc(c23)S1(=O)=O,-6.4,0.2,8.4,2.7,-0.5
O=C(CCCN1CCC(O)(c2cccc(C(F)(F)F)c2)CC1)c1ccc(F)cc1,-5.0,2.1,13.6,15.3,6.5
C[C@H](NC(=O)c1nc[nH]c1C(=O)NCCCCCNC(=O)OC(C)(C)C)C(=O)OCc1ccccc1,-11.3,3.4,76.3*,13.8,3.3
Cc1cc(N2CCC(C)CC2)c(F)cc1[N+](=O)[O-],2.2,0.3,-9.4,1.2,0.1
COc1ccccc1C(=O)NCC(=O)N/N=C/c1cc(Br)ccc1OCc1ccccc1,-11.5,0.1,49.2*,5.0,1.8
Cc1cc(C)n(-c2nnc(NCc3ccc(Cl)cc3)nn2)n1,-14.7,4.2,11.2,10.7,3.7
NC(Cc1ccc(Cl)cc1)c1csc(NC(=O)NCC2CCCCC2)n1 (centres undefined),.,.,36.6,46.1*,.
Cc1[nH]nc(SCC(=O)NCCc2ccccc2)c1[N+](=O)[O-],2.7,-0.8,74.8*,39.3*,1.4
CCCc1ccc(C(C)NC(=S)NCc2ccc(F)cc2)cc1 (centres undefined),-17.2,21.4*,69.6*,57.9*,21.2*
Cc1cc(=O)oc2c3c(cc(OCC(=O)Nc4ccc(CCO)cc4)c12)OC(C)(C)CC3,-4.1,-0.7,50.9*,0.4,-1.5
CCOc1ccccc1N1CCN(c2ncnc3scc(-c4ccc(OC)cc4)c23)CC1,-13.7,0.2,7.0,-0.6,-0.5
COc1ccc(C(=O)c2cc(OC)c(OC)c(OC)c2)cc1OC,.,.,-13.2,3.1,.
Cc1ccc(CNC(=O)c2ccc(N3CCC4(CC3)CC(c3ccccc3)=NO4)c(NC(=O)c3ccc(Br)cc3)c2)cc1,-11.0,0.5,0.8,-0.2,-0.3
Cc1sc2ncn(CC(=O)NCCc3ccccc3)c(=O)c2c1C,-7.3,0.0,12.0,42.0*,-1.3
COc1cccc(Nc2nc(C(N)CC(C)C)cs2)n1 (centres undefined),.,.,-12.6,42.4*,.
c1ccc(CCNc2ncnc3scc(C4COc5ccccc5O4)c23)cc1 (centres undefined),-3.4,0.1,70.7*,18.2,-0.2
COc1ccc(S(=O)(=O)NCc2cccnc2)cc1NC(=O)c1ccccc1,-9.8,10.0,-5.5,-0.9,-0.3
COC(=O)c1sccc1NC(=O)Nc1ccc(Cl)c(Cl)c1,-7.2,2.0,53.8*,2.1,-0.6
COc1ccccc1C(=O)OCC(=O)Nc1cc(S(=O)(=O)N2CCOCC2)ccc1N1CCCC1,-1.2,-0.7,5.7,5.7,-1.4
COc1ccc(-c2cc(C(=O)N(C)CCc3ccc(OC)c(OC)c3)c3ccccc3n2)cc1,.,.,49.4*,12.1,.
SMILES,OXTR potentiator,V1R ag counter,TAAR1 antagonist,TAAR1 ag,OXTR agonist
CCOC(=O)N1CCN(c2ncnc3c2[nH]c2ccc(F)cc23)CC1,-20.8,8.3,17.2,23.5,14.5
CNC(=S)N/N=C/c1cc(Br)c(OCc2ccncc2)c(OC)c1,-2.2,0.4,32.9,7.6,-0.5
COc1ccc(CNC(=O)[C@@H]2CC=C[C@@H]3CCN(Cc4ccc(Cl)c(Cl)c4)C(=O)[C@@H]32)cc1,-10.2,0.1,16.9,8.9,-1.6
O=C(NCC1CCCO1)c1cccc(Oc2ccccc2)c1 (centres undefined),-1.5,1.3,-14.7,1.8,-0.6
CCOc1ccc(/C=N/OCC(=O)NC(c2ccccc2)c2ccccc2)cc1,-11.7,6.6,53.4*,28.5,8.1
CCC1Nc2ncnc(N3CCN(c4ccccc4)CC3)c2N(Cc2ccccc2)C1=O (centres undefined),-5.5,-0.6,8.0,6.9,-1.1
CCCOc1ccc(C(=O)N2CCCc3ccccc32)cc1,-9.7,-0.6,-3.9,3.1,-1.9
Cc1ccc2nc3sc(C(=O)N4CCCc5ccccc54)c(N)c3cc2c1,-9.0,6.1,25.9,15.6,6.1
OC[C@@H]1CN(Cc2cccc3ccccc23)C[C@H](n2cnc3c(NCc4ccco4)ncnc32)O1,.,.,65.5*,20.2,.
O=C(Nc1ccc(-c2noc(-c3cccs3)n2)cc1)c1cccnc1,-10.8,4.8,55.9*,17.2,4.5
O=C(CSc1nnc(-c2ccc(Cl)cc2)n1Cc1ccco1)Nc1ccc2c(c1)OCCO2,-9.3,-0.6,41.2,7.8,-1.2
OC1CCC(Nc2ccn3nc(-c4cccc(Cl)c4)cc3n2)CC1 (centres undefined),.,.,-14.6,10.7,.
CC(C)CNc1ncnc2c1ncn2[C@H]1CN(Cc2ccc(Cl)cc2)C[C@@H](CO)O1,.,.,5.0,0.2,.
Cc1[nH]nc2c1[C@@H](c1ccccc1[N+](=O)[O-])C(C#N)=C(N)O2,-12.4,1.9,-16.9,4.2,0.0
Cc1c(C(=O)NC(=S)Nc2ccc(NC(=O)c3cccs3)cc2)cccc1[N+](=O)[O-],-18.1,4.0,67.7*,9.4,4.6
FC(F)(F)c1nnc(-c2ccccc2)nc1N1CCCC1,3.0,-1.6,-1.4,0.6,-0.7
CCCSc1nc(N)c(C#N)c(-c2ccc(C)cc2)c1C#N,-18.7,1.4,53.8*,31.0,8.8
COC(=O)c1cnc(Nc2nc(C(N)Cc3ccc(OC)cc3)cs2)nc1C(F)(F)F (centres undefined),.,.,15.8,44.9*,.
CCCCNC(=O)Cn1nnc(-c2ccccc2)c1COc1ccc(C(C)=O)cc1,.,.,3.0,1.7,.
Cc1cccc(-c2cc(C(=O)Nc3ccc4c(c3)OCCO4)c3ccccc3n2)c1,-11.1,-0.6,44.9,8.1,-0.8
CN(C)C(CNC(=O)c1ccc(C2SCCS2)cc1)c1ccccc1 (centres undefined),-7.2,1.8,-17.5,38.2*,2.5
COc1ccc(CNC(=O)Nc2nc(C(N)Cc3ccc(C(F)(F)F)cc3)cs2)cc1 (centres undefined),.,.,48.9*,43.9*,.
CC(C(=O)NC1CCCC1)N(Cc1ccco1)C(=O)c1snc(C(=O)NC2CCCC2)c1N (centres undefined),-4.8,-0.7,8.1,6.8,-2.6

# Screening results: PubChem, The Scripps Research Institute Molecular Screening Center
